Reference: ChEMBL document CHEMBL4689842, “EUbOPEN Chemogenomics Library wave 1” (2021)

Tested on: U2OS
Assay: Multiplex assay against U2OS
Assay type: toxicity, cell-based
Details: human
Method in brief: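 Cells stained live at seeding with Hoechst33342, BioTracker Green Microtubule Cytoskeleton Dye, MitoTracker Red and Annexin V Alexa Fluor 680 were imaged on a CQ1 microscope at 37°C and 5% CO2 after compound addition. Their classification by CellPathfinder machine-learning gating ran from Hoechst high-intensity objects versus normal cells, to healthy, pyknosed or fragmented nuclei among normal cells, to mitotic or apoptotic among pyknosed cells. Tubulin, mitochondrial-mass and membrane-permeability phenotypes are per cents of healthy-nucleus cells.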

[1] = 12 h, 1 µM, compound concentration 1 uM, replicate 1
[2] = 12 h, 1 µM, compound concentration 1 uM, replicate 2
[3] = 12 h, 10 µM, compound concentration 10 uM, replicate 1
[4] = 12 h, 10 µM, compound concentration 10 uM, replicate 2
[5] = 24 h, 1 µM, compound concentration 1 uM, replicate 1
[6] = 24 h, 1 µM, compound concentration 1 uM, replicate 2
[7] = 24 h, 10 µM, compound concentration 10 uM, replicate 1
[8] = 24 h, 10 µM, compound concentration 10 uM, replicate 2
[9] = 48 h, 1 µM, compound concentration 1 uM, replicate 1
[10] = 48 h, 1 µM, compound concentration 1 uM, replicate 2
[11] = 48 h, 10 µM, compound concentration 10 uM, replicate 1
[12] = 48 h, 10 µM, compound concentration 10 uM, replicate 2

COc1cccc([C@@H](C)NCCCc2ccccc2Cl)c1.Cl [TECALCET HYDROCHLORIDE]
Population Apoptotic (%) [1]: 50% | Population Fragmented Nuclei (%) [1]: 22% | Population Healthy Nuclei (%) [1]: 72% | Population Hoechst High Intensity Objects (%) [1]: 32% | Population Membrane Permeable-Phenotype (%) [1]: 3% | Population Mitochondria Different-Phenotype (%) [1]: 34% | Population Mitotic Cells (%) [1]: 50% | Population Normal (%) [1]: 67% | Population Pyknosed Nuclei (%) [1]: 5% | Population Tubulin-Different-Phenotype (%) [1]: 30% | Total Cell Count [1]: 188 | Population Apoptotic (%) [2]: 16% | Population Fragmented Nuclei (%) [2]: 10% | Population Healthy Nuclei (%) [2]: 81% | Population Hoechst High Intensity Objects (%) [2]: 10% | Population Membrane Permeable-Phenotype (%) [2]: 6% | Population Mitochondria Different-Phenotype (%) [2]: 20% | Population Mitotic Cells (%) [2]: 83% | Population Normal (%) [2]: 89% | Population Pyknosed Nuclei (%) [2]: 8% | Population Tubulin-Different-Phenotype (%) [2]: 18% | Total Cell Count [2]: 70 | Population Apoptotic (%) [3]: 62% | Population Fragmented Nuclei (%) [3]: 11% | Population Healthy Nuclei (%) [3]: 64% | Population Hoechst High Intensity Objects (%) [3]: 8% | Population Membrane Permeable-Phenotype (%) [3]: 6% | Population Mitochondria Different-Phenotype (%) [3]: 86% | Population Mitotic Cells (%) [3]: 37% | Population Normal (%) [3]: 91% | Population Pyknosed Nuclei (%) [3]: 23% | Population Tubulin-Different-Phenotype (%) [3]: 90% | Total Cell Count [3]: 53 | Population Apoptotic (%) [4]: 41% | Population Fragmented Nuclei (%) [4]: 7% | Population Healthy Nuclei (%) [4]: 75% | Population Hoechst High Intensity Objects (%) [4]: 5% | Population Membrane Permeable-Phenotype (%) [4]: 18% | Population Mitochondria Different-Phenotype (%) [4]: 90% | Population Mitotic Cells (%) [4]: 58% | Population Normal (%) [4]: 94% | Population Pyknosed Nuclei (%) [4]: 17% | Population Tubulin-Different-Phenotype (%) [4]: 96% | Total Cell Count [4]: 83 | Population Apoptotic (%) [5]: 44% | Population Fragmented Nuclei (%) [5]: 22% | Population Healthy Nuclei (%) [5]: 57% | Population Hoechst High Intensity Objects (%) [5]: 26% | Population Membrane Permeable-Phenotype (%) [5]: 3% | Population Mitochondria Different-Phenotype (%) [5]: 30% | Population Mitotic Cells (%) [5]: 55% | Population Normal (%) [5]: 73% | Population Pyknosed Nuclei (%) [5]: 20% | Population Tubulin-Different-Phenotype (%) [5]: 19% | Total Cell Count [5]: 239 | Population Apoptotic (%) [6]: 77% | Population Fragmented Nuclei (%) [6]: 8% | Population Healthy Nuclei (%) [6]: 80% | Population Hoechst High Intensity Objects (%) [6]: 8% | Population Membrane Permeable-Phenotype (%) [6]: 6% | Population Mitochondria Different-Phenotype (%) [6]: 6% | Population Mitotic Cells (%) [6]: 22% | Population Normal (%) [6]: 91% | Population Pyknosed Nuclei (%) [6]: 10% | Population Tubulin-Different-Phenotype (%) [6]: 12% | Total Cell Count [6]: 95 | Population Apoptotic (%) [7]: 50% | Population Fragmented Nuclei (%) [7]: 12% | Population Healthy Nuclei (%) [7]: 63% | Population Hoechst High Intensity Objects (%) [7]: 12% | Population Membrane Permeable-Phenotype (%) [7]: 10% | Population Mitochondria Different-Phenotype (%) [7]: 81% | Population Mitotic Cells (%) [7]: 50% | Population Normal (%) [7]: 87% | Population Pyknosed Nuclei (%) [7]: 23% | Population Tubulin-Different-Phenotype (%) [7]: 79% | Total Cell Count [7]: 61 | Population Apoptotic (%) [8]: 35% | Population Fragmented Nuclei (%) [8]: 8% | Population Healthy Nuclei (%) [8]: 70% | Population Hoechst High Intensity Objects (%) [8]: 8% | Population Membrane Permeable-Phenotype (%) [8]: 24% | Population Mitochondria Different-Phenotype (%) [8]: 91% | Population Mitotic Cells (%) [8]: 64% | Population Normal (%) [8]: 91% | Population Pyknosed Nuclei (%) [8]: 20% | Population Tubulin-Different-Phenotype (%) [8]: 92% | Total Cell Count [8]: 97 | Population Apoptotic (%) [9]: 83% | Population Fragmented Nuclei (%) [9]: 29% | Population Healthy Nuclei (%) [9]: 60% | Population Hoechst High Intensity Objects (%) [9]: 20% | Population Membrane Permeable-Phenotype (%) [9]: 8% | Population Mitochondria Different-Phenotype (%) [9]: 34% | Population Mitotic Cells (%) [9]: 16% | Population Normal (%) [9]: 79% | Population Pyknosed Nuclei (%) [9]: 10% | Population Tubulin-Different-Phenotype (%) [9]: 14% | Total Cell Count [9]: 378 | Population Apoptotic (%) [10]: 63% | Population Fragmented Nuclei (%) [10]: 6% | Population Healthy Nuclei (%) [10]: 84% | Population Hoechst High Intensity Objects (%) [10]: 7% | Population Membrane Permeable-Phenotype (%) [10]: 12% | Population Mitochondria Different-Phenotype (%) [10]: 15% | Population Mitotic Cells (%) [10]: 36% | Population Normal (%) [10]: 92% | Population Pyknosed Nuclei (%) [10]: 9% | Population Tubulin-Different-Phenotype (%) [10]: 18% | Total Cell Count [10]: 153 | Population Apoptotic (%) [11]: 77% | Population Fragmented Nuclei (%) [11]: 18% | Population Healthy Nuclei (%) [11]: 54% | Population Hoechst High Intensity Objects (%) [11]: 11% | Population Membrane Permeable-Phenotype (%) [11]: 7% | Population Mitochondria Different-Phenotype (%) [11]: 55% | Population Mitotic Cells (%) [11]: 22% | Population Normal (%) [11]: 88% | Population Pyknosed Nuclei (%) [11]: 27% | Population Tubulin-Different-Phenotype (%) [11]: 62% | Total Cell Count [11]: 73 | Population Apoptotic (%) [12]: 54% | Population Fragmented Nuclei (%) [12]: 10% | Population Healthy Nuclei (%) [12]: 60% | Population Hoechst High Intensity Objects (%) [12]: 4% | Population Membrane Permeable-Phenotype (%) [12]: 36% | Population Mitochondria Different-Phenotype (%) [12]: 82% | Population Mitotic Cells (%) [12]: 45% | Population Normal (%) [12]: 95% | Population Pyknosed Nuclei (%) [12]: 29% | Population Tubulin-Different-Phenotype (%) [12]: 73% | Total Cell Count [12]: 130
